{"data": "Published values gathered from unrelated publications", "target": "Interleukin-1 receptor-associated kinase 4 (IRAK4, Homo sapiens, UniProt Q9NWZ3)", "Residues used in one study (Q9NWZ3 1-460)": "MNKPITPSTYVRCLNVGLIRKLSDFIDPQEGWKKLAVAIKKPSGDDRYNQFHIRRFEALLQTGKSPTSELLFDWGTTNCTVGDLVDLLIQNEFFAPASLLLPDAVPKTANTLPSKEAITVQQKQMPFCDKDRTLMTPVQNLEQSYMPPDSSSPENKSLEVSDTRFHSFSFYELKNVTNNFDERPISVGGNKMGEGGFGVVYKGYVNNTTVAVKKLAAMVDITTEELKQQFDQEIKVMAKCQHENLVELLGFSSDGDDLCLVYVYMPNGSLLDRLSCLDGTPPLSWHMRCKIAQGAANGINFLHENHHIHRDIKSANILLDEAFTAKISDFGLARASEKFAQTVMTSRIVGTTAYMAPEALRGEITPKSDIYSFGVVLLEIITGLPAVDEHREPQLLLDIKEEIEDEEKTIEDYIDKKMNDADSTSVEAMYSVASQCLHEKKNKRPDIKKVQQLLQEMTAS", "note": "Each line is one published result; the experiments were not run side by side."}
{"SMILES": "C#Cc1cc(-c2cc(Nc3nc(N[C@@H](C)c4ccc(F)cn4)ncc3Cl)n[nH]2)ccc1C=O", "test": "enzyme activity, inhibitor", "setting": "0.2 µM", "endpoint": "inhibition", "result": "10.1%"}
{"SMILES": "C=CC(=O)N1CCC[C@@H](n2nc(-c3ccc(Oc4ccccc4)cc3)c3c(N)ncnc32)C1", "test": "enzyme activity, inhibitor", "setting": "1 µM", "endpoint": "inhibition", "result": "22%"}
{"SMILES": "CS(=O)(=O)c1ccccc1Nc1nc(Nc2ccnc(CO)c2)ncc1Cl", "test": "enzyme activity, inhibitor, radiometric", "setting": "1 µM", "endpoint": "remaining activity", "result": "13.4%"}
{"SMILES": "CN1CCN(C(=O)c2ccc(NC(=O)Nc3ccc(N(C)c4ccnc(Nc5ccc(CS(C)(=O)=O)cc5)n4)cc3)cc2)CC1", "test": "binding", "setting": "1 µM", "endpoint": "remaining binding", "result": "52%"}
{"SMILES": "CC#CC(=O)N1CCC[C@H]1c1nc(-c2ccc(C(=O)Nc3ccccn3)cc2)c2c(N)nccn12", "test": "enzyme activity, inhibitor", "setting": "1 µM", "endpoint": "inhibition", "result": "16%"}
{"SMILES": "C#Cc1cnc(Nc2ccc(CO)nc2)nc1Nc1ccccc1S(C)(=O)=NC#N (centres unmarked)", "test": "enzyme activity, inhibitor, radiometric", "setting": "1 µM", "endpoint": "remaining activity", "result": "0.79%"}
{"SMILES": "C1=C/COCc2cc(ccc2OCCN2CCCC2)Nc2nccc(n2)-c2cccc(c2)COC/1", "test": "cell-free assay", "setting": "0.1 µM", "endpoint": "remaining signal", "result": "56%"}
{"SMILES": "Cc1cc(O)c(-c2ccc([C@@H](C)CN(C)C)cc2)c2c1[nH]c(=O)c1sccc12", "test": "enzyme activity, inhibitor", "setting": "0.1 µM", "endpoint": "inhibition", "result": "1.9%"}
{"SMILES": "Cc1ccc(NC(=O)c2ccnc(C(F)(F)F)c2)cc1-c1cc(OCCO)nc(N2CCOCC2)c1", "test": "binding", "setting": "1 µM", "endpoint": "remaining binding", "result": "100%"}
{"SMILES": "CS(=O)(=NC#N)c1ccccc1Nc1nc(Nc2ccc(CO)nc2)ncc1Cl (centres unmarked)", "test": "enzyme activity, inhibitor, radiometric", "setting": "1 µM", "endpoint": "remaining activity", "result": "3.01%"}
{"SMILES": "CCCCC(=O)Nc1ccc(-c2ccc3ncn(CCC)c(=O)c3c2)cn1", "test": "binding, competition with immobilised ligand", "setting": "0.5 µM", "endpoint": "remaining binding", "result": "93%"}
